Data on one compound can be found in ChEMBL document CHEMBL1136923, “Highly potent, orally available anti-inflammatory broad-spectrum chemokine inhibitors” (J Med Chem, 2009).

Series [1] deals with C-C chemokine receptor type 5 (Homo sapiens) (UniProt P51681). Briefly: Antagonist activity at CCR5 in human THP1 cells assessed as inhibition of CCL5-induced chemotaxis after 2 hrs by microtiter format trans-well migration assay. The format is functional, cell-based. To be noted: THP-1. The essentials:
(§1)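 Microtiter trans-well migration assay in Gey's balanced salt solution with 1 mg/mL endotoxin-free BSA, no fetal calf serum. Migration ran 2 h at 37 °C. Compounds dissolved in DMSO and added to both top and bottom compartments, final DMSO 1%.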

Series [2] deals with C-X-C chemokine receptor type 4 (Homo sapiens) (UniProt P61073). Briefly: Antagonist activity at CXCR4 in human THP1 cells assessed as inhibition of CXCL12-induced chemotaxis after 2 hrs by microtiter format trans-well migration assay. In kind it is functional, cell-based. The conditions noted are these: THP-1. The essentials:
as §1

For series [3], the target named is T1, C-C chemokine receptor type 1 (Homo sapiens) (UniProt P32246).
T1 sequence (whole entry): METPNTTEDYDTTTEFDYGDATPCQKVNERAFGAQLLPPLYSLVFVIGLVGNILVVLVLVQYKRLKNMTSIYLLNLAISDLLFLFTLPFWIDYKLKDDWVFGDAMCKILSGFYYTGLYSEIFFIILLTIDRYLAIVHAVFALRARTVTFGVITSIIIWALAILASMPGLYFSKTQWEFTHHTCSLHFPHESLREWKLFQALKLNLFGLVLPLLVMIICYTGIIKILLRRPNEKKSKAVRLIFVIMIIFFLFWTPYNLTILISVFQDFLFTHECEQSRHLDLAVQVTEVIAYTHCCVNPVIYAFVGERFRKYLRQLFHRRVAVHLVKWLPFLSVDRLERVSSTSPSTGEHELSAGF
The series can be described thus: Antagonist activity at CCR1 in human THP1 cells assessed as inhibition of CCL3-induced chemotaxis at 0.01 nM after 2 hrs by microtiter format trans-well migration assay. The conditions noted are these: THP-1. In kind it is functional, cell-based. In outline:
as §1

The target in series [4] is C-C chemokine receptor type 5 (Homo sapiens) (UniProt P51681). The series can be described thus: Antagonist activity at CCR5 in human THP1 cells assessed as inhibition of CCL5-induced chemotaxis at 0.01 nM after 2 hrs by microtiter format trans-well migration assay. The conditions noted are these: THP-1. The format is functional, cell-based. In outline:
as §1

The target in series [5] is C-X-C chemokine receptor type 4 (Homo sapiens) (UniProt P61073). The series can be described thus: Antagonist activity at CXCR4 in human THP1 cells assessed as inhibition of CXCL12-induced chemotaxis at 1000 nM after 2 hrs by microtiter format trans-well migration assay. In kind it is functional, cell-based. The conditions noted are these: THP-1. In outline:
as §1

Series [6] shares this target. The series can be described thus: Antagonist activity at CXCR4 in human THP1 cells assessed as inhibition of CXCL12-induced chemotaxis at 100 nM after 2 hrs by microtiter format trans-well migration assay. In kind it is functional, cell-based. To be noted: THP-1. The essentials: as §1
The target in series [7] is T2, C5a anaphylatoxin chemotactic receptor 1 (Homo sapiens) (UniProt P21730).
T2 sequence (whole entry): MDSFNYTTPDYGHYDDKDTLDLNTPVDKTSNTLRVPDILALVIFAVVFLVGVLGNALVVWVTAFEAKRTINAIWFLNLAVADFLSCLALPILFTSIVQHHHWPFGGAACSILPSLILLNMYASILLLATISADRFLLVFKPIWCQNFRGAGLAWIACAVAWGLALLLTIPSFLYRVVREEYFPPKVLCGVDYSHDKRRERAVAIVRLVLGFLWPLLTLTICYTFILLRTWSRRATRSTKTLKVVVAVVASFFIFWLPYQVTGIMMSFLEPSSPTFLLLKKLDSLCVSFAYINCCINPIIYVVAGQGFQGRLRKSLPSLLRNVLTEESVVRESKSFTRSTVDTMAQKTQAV
The series can be described thus: Antagonist activity at C5a receptor in human PMNC assessed as inhibition of C5a-induced chemotaxis at 1 nM after 2 hrs by microtiter format trans-well migration assay. In kind it is functional. The essentials:
as §1

Series [8] has as its system THP-1. The series can be described thus: Endogenous chemoattractant activity at human THP1 cells assessed as cell migration at 10 uM after 2 hrs by microtiter format trans-well migration assay. In kind it is functional.
Series [9] deals with THP-1. The series can be described thus: Endogenous chemoattractant activity at human THP1 cells assessed as cell migration at 0.001 nM after 2 hrs by microtiter format trans-well migration assay. The format is functional.
For series [10], the system named is THP-1. Briefly: Toxicity in human THP1 cells assessed as change in cell size at 10 nM by forward scatter flow cytometry relative to control. To be noted: thp-1, 0.01 µM. The format is cell-based.
Series [11] deals with THP-1. The series can be described thus: Cytotoxicity against human THP1 cells up to 100 uM by trypan blue exclusion assay. The format is cell-based.
The subject of series [12] is Mus musculus. The series can be described thus: Antiinflammatory activity in sc dosed mouse assessed as inhibition of LPS-induced TNFalpha upregulation measured 2 hrs after LPS challenge. The format is functional.
For series [13], the system named is Mus musculus. Briefly: Antiinflammatory activity in sc dosed mouse assessed as inhibition of LPS-induced TNFalpha upregulation measured 2 hrs after LPS challenge relative to control. The format is functional. The essentials:
(§2)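 Murine sublethal LPS endotoxemia screen. LPS is injected intraperitoneally and serum TNF-α is measured 2 h later as the end point. Compound is given subcutaneously or orally in a vehicle of 0.6% DMSO plus 1% carboxymethylcellulose (final concentrations) in sterile water. Values are % relative to control.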

Series [14] has as its system Mus musculus. The series can be described thus: Antiinflammatory activity in mouse assessed as inhibition of LPS-induced TNFalpha upregulation at 830 pg, sc measured 2 hrs after LPS challenge. In kind it is functional. The essentials: as §2
Series [15] relates to Mus musculus. The series can be described thus: Antiinflammatory activity in mouse assessed as inhibition of LPS-induced TNFalpha upregulation at 0.075 mg, sc measured 2 hrs after LPS challenge. The format is functional. The essentials:
(§3)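 Murine sublethal endotoxemia: LPS given intraperitoneally, with serum TNF-α measured 2 h after the LPS injection as the end point. Compound was given subcutaneously or orally. Vehicle was 0.6% DMSO and 1% carboxymethylcellulose (final concentrations) in sterile water. Effect is reported as % relative to control.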

Series [16] has as its system Mus musculus. The series can be described thus: Antiinflammatory activity in mouse assessed as inhibition of LPS-induced TNFalpha upregulation at 0.0025 mg, po measured 2 hrs after LPS challenge. The format is functional. In outline: as §3
Series [17] relates to Mus musculus. Briefly: Antiinflammatory activity in po dosed mouse assessed as inhibition of LPS-induced TNFalpha upregulation measured 2 hrs after LPS challenge relative to control. The format is functional. In outline: as §2
Series [18] is described as follows: Clearance in Sprague-Dawley rat at 1 mg/kg, iv administered as single dose. In kind it is ADME, organism-based. Also noted: dose 1 mg/kg, route intravenous. To be noted: in vivo. In outline:
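Male Sprague-Dawley rats, three per compound, receive a single intravenous dose in 5% DMSO in 0.9% saline. Food and water are given ad libitum. Plasma is taken at 5, 15, 30, 60, 120, 180, 240 and 480 min. Drug is measured by LC/MS/MS after extraction with 0.1% formic acid in acetonitrile. The curve is back-extrapolated to time zero assuming an initial volume of 0.26 L/kg.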

Series [19] can be described thus: AUC (0 to t) in Sprague-Dawley rat at 1 mg/kg, iv administered as single dose. The format is ADME, organism-based, Plasma. Also noted: dose 1 mg/kg, route intravenous. To be noted: Sprague-Dawley, plasma. The essentials: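 Male Sprague-Dawley rats, three per compound per route, single dose. IV vehicle 5% DMSO in 0.9% saline; oral gavage vehicle 1% carboxymethylcellulose in 0.9% saline; fed ad libitum. Plasma taken 5–480 min post-dose, extracted with 0.1% formic acid in acetonitrile, quantified by LC/MS/MS (positive mode). AUC(0–t) by linear/log trapezoidal rule; IV curve back-extrapolated assuming initial volume 0.26 L/kg.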

Series [20] in a line: Half life in Sprague-Dawley rat at 3 mg/kg, po administered as single dose. In kind it is ADME, organism-based. Also noted: dose 3 mg/kg, route oral. To be noted: in vivo. In outline:
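Male Sprague-Dawley rats, three per compound, receive a single oral dose by gavage in 1% carboxymethylcellulose in 0.9% saline, with food and water ad libitum. Plasma is sampled from 5 to 480 min and drug is quantified by positive-mode LC/MS/MS after acetonitrile/formic acid extraction. The lower limit of quantitation is about 2 ng/mL. Exposure is AUC(0→t) by the linear/log trapezoidal rule, and F is oral fractional bioavailability.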

Sequence of C-X-C chemokine receptor type 4 (Homo sapiens) (P61073 whole entry): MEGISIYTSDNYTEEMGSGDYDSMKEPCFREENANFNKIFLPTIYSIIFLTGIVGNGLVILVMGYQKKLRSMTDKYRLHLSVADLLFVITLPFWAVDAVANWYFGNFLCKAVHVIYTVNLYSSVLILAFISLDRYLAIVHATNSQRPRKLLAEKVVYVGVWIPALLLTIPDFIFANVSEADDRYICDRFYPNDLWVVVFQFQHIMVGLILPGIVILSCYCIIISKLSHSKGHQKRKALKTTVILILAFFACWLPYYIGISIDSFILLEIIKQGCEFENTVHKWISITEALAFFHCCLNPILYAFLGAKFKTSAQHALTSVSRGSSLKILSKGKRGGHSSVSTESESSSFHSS
Sequence of C-C chemokine receptor type 5 (Homo sapiens) (P51681 whole entry, looked up): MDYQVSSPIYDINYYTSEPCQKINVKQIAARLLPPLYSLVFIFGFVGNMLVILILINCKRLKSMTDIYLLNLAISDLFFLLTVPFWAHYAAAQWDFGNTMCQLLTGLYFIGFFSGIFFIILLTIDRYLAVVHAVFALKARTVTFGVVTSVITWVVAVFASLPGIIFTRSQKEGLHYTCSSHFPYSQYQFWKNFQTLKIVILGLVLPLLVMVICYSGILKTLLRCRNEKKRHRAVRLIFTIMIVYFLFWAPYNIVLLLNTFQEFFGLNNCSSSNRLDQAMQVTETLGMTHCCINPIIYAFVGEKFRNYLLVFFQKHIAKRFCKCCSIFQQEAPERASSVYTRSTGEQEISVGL

Consider `CCCCCCCCCCC(C)(C)C(=O)N[C@H]1CCCCNC1=O`, for which the ED50 in series [1] was 0.9 nM; in [2] it was 1 nM; in the series with Mus musculus [12], 0.15 µg/kg. Further, the inhibition in [3] stood at 21%; in [4] it was 8.5%; in series [5], 112%; in [6], 111%; in series [7], 17.5%. The values for the Activity in the series on THP-1 [8], in the series on THP-1 [9] and in the series on THP-1 [11] were 2540%, 4282% and “Non-toxic”, respectively. Also, the “fold change (FC)” value in the series on THP-1 [10] is listed as 1.04. For the same compound, the “inhibition (INH)” value in the series on Mus musculus [13] is 70%; in the series on Mus musculus [14], 18%; in the series with Mus musculus [15], 66%; in the series with Mus musculus [16] it was 0%; with Mus musculus [17], 70%. In [18], this compound had a clearance of 40 mL/min/kg. For the same compound, the area under the curve AUC(0-t) in series [19] was 395 ng·h/mL. Besides, the half-life in [20] was determined as 1.7 h.

Broadly, the inhibition is the change of the read-out against control, counted positive when it falls. One may read the clearance as a measure of how efficiently the substance is removed, as volume per time. A lower clearance goes with inefficient removal. What is called AUC(0-t) is the area under the concentration-time curve up to a stated or last time point. As a reminder, the half-life is the time in which the quantity being followed falls by half. A low value points to rapid decline.
